Assay results from ChEMBL document CHEMBL4351001, “2-Aminoimidazole-based antagonists of the 5-HT6 receptor - A new concept in aminergic GPCR ligand design” (Eur J Med Chem, 2019).
Values after ≈ are worked out from the molar mass of the structure shown.

Molecular target: 5-hydroxytryptamine receptor 7 (Homo sapiens, UniProt P34969)
Experiment: Displacement of [3H]-5-CT from human 5HT7 receptor expressed in HEK293 cells measured after 1 hr by liquid scintillation counter method
Assay type: cell-based
Settings: hek293; call rule not given here

Chain of 5-hydroxytryptamine receptor 7 (P34969 whole entry): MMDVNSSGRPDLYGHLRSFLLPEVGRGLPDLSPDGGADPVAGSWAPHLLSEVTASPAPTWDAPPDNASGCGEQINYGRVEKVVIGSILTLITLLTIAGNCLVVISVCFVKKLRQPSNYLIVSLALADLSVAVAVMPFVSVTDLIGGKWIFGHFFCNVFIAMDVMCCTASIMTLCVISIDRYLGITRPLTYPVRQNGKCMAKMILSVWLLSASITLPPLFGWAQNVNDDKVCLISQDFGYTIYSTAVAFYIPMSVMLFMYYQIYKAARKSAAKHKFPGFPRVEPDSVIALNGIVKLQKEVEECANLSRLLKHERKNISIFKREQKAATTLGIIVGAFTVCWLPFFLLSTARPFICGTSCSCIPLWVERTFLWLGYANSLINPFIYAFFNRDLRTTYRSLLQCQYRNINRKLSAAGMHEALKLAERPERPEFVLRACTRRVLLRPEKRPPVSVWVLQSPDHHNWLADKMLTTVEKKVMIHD

Row | Structure (SMILES) | Ki
1 | COc1ccc2c(c1)c(-c1[nH]c(NCCc3ccccc3)nc1C)cn2S(=O)(=O)c1ccccc1 | Not Active
2 | COc1ccc2c(c1)c(-c1[nH]c(NCC(F)F)nc1C)cn2S(=O)(=O)c1ccccc1 | Not Active
3 | COc1ccc2c(c1)c(-c1c(C)nc(N)n1CC(F)F)cn2S(=O)(=O)c1ccccc1 | Not Active

Same assay, conditions: read-out: Ki

Row | Structure (SMILES) | Ki [µM]
4 | COc1ccc2c(c1)c(-c1[nH]c(NC(=O)Cc3ccccc3)nc1C)cn2S(=O)(=O)c1ccccc1 | > 10
5 | CCC(=O)Nc1nc(C)c(-c2cn(S(=O)(=O)c3ccccc3)c3ccc(OC)cc23)[nH]1 | > 10
6 | CC(=O)Nc1nc(C)c(-c2cn(S(=O)(=O)c3ccccc3)c3ccccc23)[nH]1 | > 10

System: not listed separately
Experiment: Stability of compound in rat liver microsomes
Assay type: ADME, Microsome
Settings: not given
Procedure, shortened: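 Incubation in triplicate with rat liver microsomes at 37°C with NADP, G6P, G6P dehydrogenase and MgCl2. Verapamil and donepezil served as microsomal activity standards.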

Row | Structure (SMILES) | Stability
7 | CCC(=O)Nc1nc(C)c(-c2cn(S(=O)(=O)c3ccccc3)c3ccc(OC)cc23)[nH]1 | Stable
8 | CC(=O)Nc1nc(C)c(-c2cn(S(=O)(=O)c3ccccc3)c3ccccc23)[nH]1 | Stable

Molecular target: Histamine H1 receptor (Homo sapiens) (UniProt P35367)
Sequence (P35367 whole entry): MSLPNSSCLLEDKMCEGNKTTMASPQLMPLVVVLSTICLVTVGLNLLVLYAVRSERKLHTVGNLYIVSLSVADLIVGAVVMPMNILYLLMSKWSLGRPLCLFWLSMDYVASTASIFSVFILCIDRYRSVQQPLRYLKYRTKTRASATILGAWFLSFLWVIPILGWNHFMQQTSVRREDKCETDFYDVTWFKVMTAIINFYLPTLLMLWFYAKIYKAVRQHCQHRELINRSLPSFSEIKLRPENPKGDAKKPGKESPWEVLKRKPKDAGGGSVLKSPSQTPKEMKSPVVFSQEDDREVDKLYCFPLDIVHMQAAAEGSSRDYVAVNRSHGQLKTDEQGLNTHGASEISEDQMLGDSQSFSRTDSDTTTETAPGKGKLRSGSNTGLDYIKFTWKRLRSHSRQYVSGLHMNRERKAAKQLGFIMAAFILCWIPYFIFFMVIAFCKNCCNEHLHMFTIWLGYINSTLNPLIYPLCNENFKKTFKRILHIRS
Experiment: Displacement of [3H] pyrilamine from human recombinant H1 histamine receptor at 10^-6 M measured after 60 mins by scintillation counting method relative to control
Settings: not given

Row | Structure (SMILES) | inhibition [%]
9 | COc1ccc2c(c1)c(-c1[nH]c(NCC(F)F)nc1C)cn2S(=O)(=O)c1ccccc1 | 1

Molecular target: 5-hydroxytryptamine receptor 2A (Homo sapiens, UniProt P28223)
Sequence (P28223 whole entry): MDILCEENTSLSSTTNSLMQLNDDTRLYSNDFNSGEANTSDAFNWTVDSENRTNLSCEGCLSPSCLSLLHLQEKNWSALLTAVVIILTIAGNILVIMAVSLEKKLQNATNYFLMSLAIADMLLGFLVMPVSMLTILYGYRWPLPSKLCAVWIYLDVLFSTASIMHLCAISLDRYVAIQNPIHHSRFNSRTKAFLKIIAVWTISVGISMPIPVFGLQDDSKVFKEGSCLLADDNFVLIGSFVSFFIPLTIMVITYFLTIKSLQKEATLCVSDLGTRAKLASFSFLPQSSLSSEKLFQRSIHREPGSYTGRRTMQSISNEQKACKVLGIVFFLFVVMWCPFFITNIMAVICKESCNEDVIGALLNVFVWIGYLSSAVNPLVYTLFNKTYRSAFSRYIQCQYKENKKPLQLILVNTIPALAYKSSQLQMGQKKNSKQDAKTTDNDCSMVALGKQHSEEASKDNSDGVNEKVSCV
Experiment: Displacement of [3H]ketanserin from human 5HT2A receptor expressed in CHOK1 cells incubated for 1 hr by liquid scintillation counter method
Assay type: cell-based
Settings: read-out: Ki

Row | Structure (SMILES) | Ki [µM]
10 | COc1ccc2c(c1)c(-c1[nH]c(NC(=O)Cc3ccccc3)nc1C)cn2S(=O)(=O)c1ccccc1 | > 10
11 | COc1ccc2c(c1)c(-c1[nH]c(NCCc3ccccc3)nc1C)cn2S(=O)(=O)c1ccccc1 | 1.91
12 | CC(=O)Nc1nc(C)c(-c2cn(S(=O)(=O)c3ccccc3)c3ccccc23)[nH]1 | > 10
13 | COc1ccc2c(c1)c(-c1[nH]c(NCC(F)F)nc1C)cn2S(=O)(=O)c1ccccc1 | 1.23
14 | COc1ccc2c(c1)c(-c1c(C)nc(N)n1CC(F)F)cn2S(=O)(=O)c1ccccc1 | 3.24

System: not listed separately
Experiment: in vitro
Settings: rat, liver microsomes

Row | Structure (SMILES) | microsomal CLint [µL/min/mg]
15 | COc1ccc2c(c1)c(-c1[nH]c(NCC(F)F)nc1C)cn2S(=O)(=O)c1ccccc1 | 39

Same assay, conditions: rat, microsomes

Row | Structure (SMILES) | microsomal CLint [µL/min/mg]
16 | CCC(=O)Nc1nc(C)c(-c2cn(S(=O)(=O)c3ccccc3)c3ccc(OC)cc23)[nH]1 | 17.1
17 | CC(=O)Nc1nc(C)c(-c2cn(S(=O)(=O)c3ccccc3)c3ccccc23)[nH]1 | 7.3

Molecular target: T1, Alpha-1A adrenergic receptor (Rattus norvegicus) (UniProt P43140)
T1 sequence (whole entry): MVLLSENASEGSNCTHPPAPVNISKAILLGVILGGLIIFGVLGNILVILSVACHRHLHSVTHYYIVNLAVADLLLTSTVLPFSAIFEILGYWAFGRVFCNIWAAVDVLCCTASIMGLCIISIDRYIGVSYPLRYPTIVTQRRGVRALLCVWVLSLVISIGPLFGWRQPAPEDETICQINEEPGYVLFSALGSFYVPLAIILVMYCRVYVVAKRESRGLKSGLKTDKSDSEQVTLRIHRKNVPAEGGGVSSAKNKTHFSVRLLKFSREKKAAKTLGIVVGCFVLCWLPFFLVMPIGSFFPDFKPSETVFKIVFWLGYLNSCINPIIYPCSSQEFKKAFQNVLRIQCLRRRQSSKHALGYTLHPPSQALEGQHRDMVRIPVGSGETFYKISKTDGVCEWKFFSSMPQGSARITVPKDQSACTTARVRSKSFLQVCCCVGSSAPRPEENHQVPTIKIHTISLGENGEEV
Experiment: Displacement of [3H] prazosin from rat alpha 1A adrenergic receptor at 10^-6 M measured after 60 mins by scintillation counter method relative to control
Settings: not given

Row | Structure (SMILES) | inhibition [%]
18 | COc1ccc2c(c1)c(-c1[nH]c(NCC(F)F)nc1C)cn2S(=O)(=O)c1ccccc1 | 4

Molecular target: D(2) dopamine receptor (Homo sapiens, UniProt P14416)
Sequence (P14416 whole entry): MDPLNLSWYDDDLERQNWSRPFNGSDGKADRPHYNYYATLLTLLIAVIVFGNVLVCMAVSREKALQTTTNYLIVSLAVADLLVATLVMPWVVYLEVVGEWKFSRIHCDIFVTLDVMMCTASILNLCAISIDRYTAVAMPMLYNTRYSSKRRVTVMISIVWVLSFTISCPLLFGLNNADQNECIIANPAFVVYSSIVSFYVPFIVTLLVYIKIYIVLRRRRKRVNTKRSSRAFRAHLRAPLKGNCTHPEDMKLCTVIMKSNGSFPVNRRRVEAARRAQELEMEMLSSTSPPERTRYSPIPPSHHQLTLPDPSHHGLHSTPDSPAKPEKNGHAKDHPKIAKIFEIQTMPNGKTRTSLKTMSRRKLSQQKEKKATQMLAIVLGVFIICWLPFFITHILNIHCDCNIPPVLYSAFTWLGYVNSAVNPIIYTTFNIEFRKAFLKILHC
Experiment: Displacement of [3H]-methylspiperone from human D2 long receptor expressed in HEK293 cells measured after 1 hr by liquid scintillation counter method
Assay type: cell-based
Settings: not given
Procedure, shortened: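 HEK293 membranes stably expressing human D2L receptor, incubated 1 h at 37°C, then filtered and retained radioactivity counted; (+)-butaclamol 1 μM defines nonspecific binding. Tested in triplicate at 7–8 concentrations (10⁻¹¹–10⁻⁴ M); Ki via Cheng-Prusoff, averaged over at least two independent experiments.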

Row | Structure (SMILES) | Ki [µM]
19 | COc1ccc2c(c1)c(-c1[nH]c(NC(=O)Cc3ccccc3)nc1C)cn2S(=O)(=O)c1ccccc1 | > 10
20 | COc1ccc2c(c1)c(-c1[nH]c(NCCc3ccccc3)nc1C)cn2S(=O)(=O)c1ccccc1 | 2.14
21 | CCC(=O)Nc1nc(C)c(-c2cn(S(=O)(=O)c3ccccc3)c3ccc(OC)cc23)[nH]1 | > 10
22 | CC(=O)Nc1nc(C)c(-c2cn(S(=O)(=O)c3ccccc3)c3ccccc23)[nH]1 | > 10
23 | COc1ccc2c(c1)c(-c1[nH]c(NCC(F)F)nc1C)cn2S(=O)(=O)c1ccccc1 | 3.98
24 | COc1ccc2c(c1)c(-c1c(C)nc(N)n1CC(F)F)cn2S(=O)(=O)c1ccccc1 | 3.8

Molecular target: T2, 5-hydroxytryptamine receptor 6 (Homo sapiens, UniProt P50406)
T2 sequence (P50406 whole entry): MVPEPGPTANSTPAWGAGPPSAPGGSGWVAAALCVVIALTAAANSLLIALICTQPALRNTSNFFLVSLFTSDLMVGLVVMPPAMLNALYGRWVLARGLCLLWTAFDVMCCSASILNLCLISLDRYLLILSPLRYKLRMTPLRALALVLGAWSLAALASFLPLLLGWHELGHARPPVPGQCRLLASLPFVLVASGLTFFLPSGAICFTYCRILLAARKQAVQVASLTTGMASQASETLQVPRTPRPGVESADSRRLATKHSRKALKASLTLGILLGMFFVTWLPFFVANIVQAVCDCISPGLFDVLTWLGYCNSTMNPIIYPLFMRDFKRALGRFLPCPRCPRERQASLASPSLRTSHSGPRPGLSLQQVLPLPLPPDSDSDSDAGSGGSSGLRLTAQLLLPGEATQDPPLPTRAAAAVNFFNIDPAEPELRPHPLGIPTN
Experiment: Antagonist activity at human 5HT6 receptor expressed in HEK293 cells assessed as inhibition of 5-CT induced cAMP production measured after 30 mins by TR-FRET assay
Assay type: functional, cell-based
Settings: not given

Row | Structure (SMILES) | Kb [µM]
25 | COc1ccc2c(c1)c(-c1[nH]c(NCC(F)F)nc1C)cn2S(=O)(=O)c1ccccc1 | 0.013

Molecular target: T3, 5-hydroxytryptamine receptor 1A (Homo sapiens, UniProt P08908)
T3 sequence (P08908 whole entry): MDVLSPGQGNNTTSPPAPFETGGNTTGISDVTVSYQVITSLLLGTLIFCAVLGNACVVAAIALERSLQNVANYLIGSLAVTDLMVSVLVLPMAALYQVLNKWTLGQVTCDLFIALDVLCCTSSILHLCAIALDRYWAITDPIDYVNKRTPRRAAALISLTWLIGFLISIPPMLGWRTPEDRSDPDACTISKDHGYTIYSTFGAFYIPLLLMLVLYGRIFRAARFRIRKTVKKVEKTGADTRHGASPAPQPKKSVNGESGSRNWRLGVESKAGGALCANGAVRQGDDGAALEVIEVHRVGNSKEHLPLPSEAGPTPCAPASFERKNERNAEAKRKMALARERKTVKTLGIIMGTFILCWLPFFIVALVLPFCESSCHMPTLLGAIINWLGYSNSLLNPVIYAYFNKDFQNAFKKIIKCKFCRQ
Experiment: Displacement of [3H]-8-OH-DPAT from human 5HT1A receptor expressed in HEK293 cells incubated for 1 hr by liquid scintillation counter method
Assay type: cell-based
Settings: hek293
Procedure, shortened: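 HEK293 cells stably expressing human 5-HT1AR; membranes in 50 mM Tris–HCl, 0.1 mM EDTA, 4 mM MgCl2, 10 μM pargyline, 0.1% ascorbate; incubated 1 h at room temperature, then filtered. Nonspecific binding defined with 10 μM 5-HT.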

Row | Structure (SMILES) | Ki
26 | COc1ccc2c(c1)c(-c1[nH]c(NCCc3ccccc3)nc1C)cn2S(=O)(=O)c1ccccc1 | Not Active
27 | COc1ccc2c(c1)c(-c1[nH]c(NCC(F)F)nc1C)cn2S(=O)(=O)c1ccccc1 | Not Active
28 | COc1ccc2c(c1)c(-c1c(C)nc(N)n1CC(F)F)cn2S(=O)(=O)c1ccccc1 | Not Active

Same assay, conditions: read-out: Ki

Row | Structure (SMILES) | Ki [µM]
29 | CC(=O)Nc1nc(C)c(-c2cn(S(=O)(=O)c3ccccc3)c3ccccc23)[nH]1 | > 10

System: not listed separately
Experiment: Solubility of compound in water
Assay type: physicochemical
Settings: buffer

Row | Structure (SMILES) | solubility
30 | COc1ccc2c(c1)c(-c1[nH]c(NC(=O)Cc3ccccc3)nc1C)cn2S(=O)(=O)c1ccccc1 | Insoluble
31 | COc1ccc2c(c1)c(-c1[nH]c(NCCc3ccccc3)nc1C)cn2S(=O)(=O)c1ccccc1 | Insoluble
32 | CCC(=O)Nc1nc(C)c(-c2cn(S(=O)(=O)c3ccccc3)c3ccc(OC)cc23)[nH]1 | Insoluble
33 | CC(=O)Nc1nc(C)c(-c2cn(S(=O)(=O)c3ccccc3)c3ccccc23)[nH]1 | Insoluble
34 | COc1ccc2c(c1)c(-c1c(C)nc(N)n1CC(F)F)cn2S(=O)(=O)c1ccccc1 | Insoluble

Same assay, conditions: water; read-out: solubility

Row | Structure (SMILES) | solubility [µg/mL]
35 | COc1ccc2c(c1)c(-c1[nH]c(NCC(F)F)nc1C)cn2S(=O)(=O)c1ccccc1 | 1000 to 10000 (≈ 2.24 to 22.4 mM)

Molecular target: T4, Muscarinic acetylcholine receptor M1 (Homo sapiens) (UniProt P11229)
T4 sequence (whole entry): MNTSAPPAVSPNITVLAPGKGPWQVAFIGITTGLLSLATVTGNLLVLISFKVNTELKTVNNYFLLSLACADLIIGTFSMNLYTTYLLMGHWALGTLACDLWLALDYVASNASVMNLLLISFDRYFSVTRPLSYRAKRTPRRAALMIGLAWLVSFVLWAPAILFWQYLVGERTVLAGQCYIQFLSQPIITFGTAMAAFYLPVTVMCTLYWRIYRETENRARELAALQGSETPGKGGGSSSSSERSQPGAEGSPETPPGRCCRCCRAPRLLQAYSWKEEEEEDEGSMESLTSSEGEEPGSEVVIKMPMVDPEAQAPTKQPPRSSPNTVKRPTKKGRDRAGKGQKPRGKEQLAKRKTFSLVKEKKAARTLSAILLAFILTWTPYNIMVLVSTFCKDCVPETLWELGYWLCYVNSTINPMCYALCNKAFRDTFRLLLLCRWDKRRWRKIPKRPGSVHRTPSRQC
Experiment: Displacement of [3H] pirenzepine from human recombinant muscarinic M1 receptor at 10^-6 M measured after 60 mins by scintillation counter method relative to control
Settings: not given

Row | Structure (SMILES) | inhibition [%]
36 | COc1ccc2c(c1)c(-c1[nH]c(NCC(F)F)nc1C)cn2S(=O)(=O)c1ccccc1 | -4

System: not listed separately
Experiment: in vitro
Settings: rat, liver microsomes
Remark: another data set of the same source

Row | Structure (SMILES) | half-life [h]
37 | COc1ccc2c(c1)c(-c1[nH]c(NCC(F)F)nc1C)cn2S(=O)(=O)c1ccccc1 | 0.6

Same assay, conditions: rat, microsomes

Row | Structure (SMILES) | half-life [h]
38 | CCC(=O)Nc1nc(C)c(-c2cn(S(=O)(=O)c3ccccc3)c3ccc(OC)cc23)[nH]1 | 1.35
39 | CC(=O)Nc1nc(C)c(-c2cn(S(=O)(=O)c3ccccc3)c3ccccc23)[nH]1 | 3.17

Molecular target: T5, 5-hydroxytryptamine receptor 2C (Homo sapiens) (UniProt P28335)
T5 sequence (whole entry): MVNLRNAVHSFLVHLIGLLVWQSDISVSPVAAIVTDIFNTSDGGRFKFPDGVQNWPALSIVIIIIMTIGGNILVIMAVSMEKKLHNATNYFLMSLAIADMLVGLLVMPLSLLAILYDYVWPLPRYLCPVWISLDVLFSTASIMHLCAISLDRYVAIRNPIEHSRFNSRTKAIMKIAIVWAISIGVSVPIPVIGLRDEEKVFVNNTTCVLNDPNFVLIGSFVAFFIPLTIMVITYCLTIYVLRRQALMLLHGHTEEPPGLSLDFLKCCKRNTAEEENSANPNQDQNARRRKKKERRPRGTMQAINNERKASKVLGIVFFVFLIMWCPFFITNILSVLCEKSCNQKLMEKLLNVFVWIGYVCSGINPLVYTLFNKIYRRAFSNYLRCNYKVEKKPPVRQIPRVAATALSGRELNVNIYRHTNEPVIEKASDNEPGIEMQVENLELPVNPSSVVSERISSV
Experiment: Displacement of [3H]mesulergine from human recombinant 5HT2C serotonin receptor at 10^-6M incubated for 120 mins by scintillation counter method relative to control
Settings: not given

Row | Structure (SMILES) | inhibition [%]
40 | COc1ccc2c(c1)c(-c1[nH]c(NCC(F)F)nc1C)cn2S(=O)(=O)c1ccccc1 | 28

Molecular target: T2, 5-hydroxytryptamine receptor 6
Experiment: Displacement of [3H]LSD from human 5HT6 receptor expressed in HEK293 cells measured after 1 hr by liquid scintillation counter method
Assay type: cell-based
Settings: not given

Row | Structure (SMILES) | Ki [µM]
41 | COc1ccc2c(c1)c(-c1[nH]c(NC(=O)Cc3ccccc3)nc1C)cn2S(=O)(=O)c1ccccc1 | 0.003
42 | COc1ccc2c(c1)c(-c1[nH]c(NCCc3ccccc3)nc1C)cn2S(=O)(=O)c1ccccc1 | 0.083
43 | CCC(=O)Nc1nc(C)c(-c2cn(S(=O)(=O)c3ccccc3)c3ccc(OC)cc23)[nH]1 | 0.014
44 | CC(=O)Nc1nc(C)c(-c2cn(S(=O)(=O)c3ccccc3)c3ccccc23)[nH]1 | 0.025
45 | COc1ccc2c(c1)c(-c1[nH]c(NCC(F)F)nc1C)cn2S(=O)(=O)c1ccccc1 | 0.021
46 | COc1ccc2c(c1)c(-c1c(C)nc(N)n1CC(F)F)cn2S(=O)(=O)c1ccccc1 | 0.157
